In PMC4303305 (Biochemistry, 2014):
Read-outs that look alike come from different tables or passages of the source.

Columns and labels:
[1] = type: physicochemical, Rhodnius prolixus
How it was run: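 Recombinant nitrophorin refolded from inclusion bodies, reconstituted with excess hemin at pH 7.5, then purified by size-exclusion at pH 5.0. ¹H{¹⁵N} HSQC spectra recorded across pH: 0.2 mM protein at pH 5.0, 5.5 and 6.0; 0.8 mM at pH 6.5. pH 6.5 peaks assigned from pH 7.3 assignments, following cross-peaks through intermediate spectra. NO-bound sample run at 3.7 mM and after dilution to 0.88 mM.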

[2] = Stopped-flow kinetics of release of NO from the nitrophorins; type: binding, Rhodnius prolixus; conditions: for NO Kd (NO dissociation): 5–10 μM in 100 mM sodium phosphate buffer
How it was run: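 Stopped-flow measurement of NO release from NO-bound nitrophorins with native or M0-bearing N-termini. Dissociation Kd obtained at pH 5.0 and 7.5 in dilute solution, 5–10 μM protein in 100 mM sodium phosphate buffer.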

[3] = cited from earlier work
[4] = Size-exclusion FPLC retention of nitrophorins, mutants and ligand complexes; type: physicochemical, Rhodnius prolixus; conditions: pH 5.0
How it was run: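 Analytical run on Superdex75 at 4 °C in 100 mM sodium acetate, NaCl added to 220 mM total ionic strength. Protein at 1 mM was run at pH 5.0, 5.25, 5.5 and 5.75. Separately, protein from 1 to 0.025 mM was run at pH 5.0. Elution position compared with molecular weight standards.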

B1: NP4: NO-carrying heme protein from the salivary glands of Rhodnius prolixus, recombinant, N-terminus ACTK... (protein)
chain: ACTKNAIAQTGFNKDKYFNGDVWYVTDYLDLEPDDVPKRYCAALAAGTASGKLKEALYHYDPKTQDTFYDVSELQVESLGKYTANFKKVDKNGNVKVAVTAGNYYTFTVMYADDSSALIHTCLHKGNKDLGDLYAVLNRNKDAAAGDKVKSAVSAATLEFSKFISTKENNCAYDNDSLKSLLTK
monomer in 1H{15N} HSQC spectrum ([1]; pH 5.0, 0.2 mM): some monomer present | oligomeric state in solution ([1]; pH 5.6, 0.5 mM, absence of NO): mainly monomeric | dimer in 1H{15N} HSQC spectrum ([1]; pH 6.5, 0.8 mM): not detectable | state of the dimer ([1]; pH 7.3, 3.7 mM, absence of NO): completely dissociated to monomer | Kd for the loss of NO from NP4, times that from NP1 ([2]; pH 5.0): 0.6 | NO Kd (NO dissociation) ([2]; pH 5.0): 0.020 ± 0.003 s^–1 | Kd for the loss of NO from NP4, times that of NP1 ([2]; pH 7.5): 1.4 | NO Kd (NO dissociation) ([2]; pH 7.5): 1.60 ± 0.11 s^–1 | NO Kd (NO dissociation) ([3]; column pH 7.5, measured at pH 8.0 rather than pH 7.5 (footnote a)): 2.6 ± 0.1 ^a s^–1 | NO Kd (NO dissociation) ([3]; pH 5.0, ref 17): 0.14 ± 0.01 s^–1 | monomer or dimer on the size-exclusion column ([4]; 1 mM): pure dimer | monomer or dimer on the size-exclusion column ([4]; serial dilution to 0.025 mM): fairly pure monomer
